In brackets after ≈: the same amount, converted by molar mass.
How the values were obtained:
[1] = Solubility in pH 6.5 buffer; type: physicochemical
Method in brief: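 About 10 mg shaken in 1 mL 0.01 M phosphate buffer, pH 6.5, for 24 h at 37 °C. Suspension filtered through glass wool, diluted in mobile phase, and quantified by HPLC with detection at 214 nm; reported as mg/mL.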

Renin [2] = biological target: T1, Renin (Homo sapiens, UniProt P00797); experiment: Inhibitory activity against purified human renal renin at pH 6.0
T1 sequence (P00797 whole entry): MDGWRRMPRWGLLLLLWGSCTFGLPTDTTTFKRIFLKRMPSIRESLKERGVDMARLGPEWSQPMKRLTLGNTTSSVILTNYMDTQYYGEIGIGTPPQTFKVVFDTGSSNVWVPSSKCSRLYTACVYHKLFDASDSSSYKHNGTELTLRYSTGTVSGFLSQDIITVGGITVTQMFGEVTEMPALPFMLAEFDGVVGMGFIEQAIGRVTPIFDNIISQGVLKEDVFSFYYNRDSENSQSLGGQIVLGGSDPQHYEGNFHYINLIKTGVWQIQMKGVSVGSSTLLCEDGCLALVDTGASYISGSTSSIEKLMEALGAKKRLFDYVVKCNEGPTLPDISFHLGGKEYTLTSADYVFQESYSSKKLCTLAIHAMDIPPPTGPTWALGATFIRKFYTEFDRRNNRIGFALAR

Rattus norvegicus [3] = organism: Rattus norvegicus; experiment: In vitro intestinal permeability in rats; type: ADME
Method in brief: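 Rat jejunum removed after cervical dislocation, washed with balanced electrolyte solution at 4 °C. Central 30 cm mounted for recirculating luminal perfusion (30 mL) at 37 °C under 95% O2-5% CO2. Inhibitor added mucosally at 100 μM with 3H-PEG-900 baseline marker. Mucosal and serosal samples taken every 15 min for 150 min. Inhibitor measured by HPLC-UV and PEG by scintillation. P = J/ΔC from steady-state (45-120 min) regression, cm/h; mean ± SE, n = 2.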

Renin [4] = biological target: T1, Renin; experiment: Inhibitory activity against human plasma renin at pH 7.4; type: cell-free
Renin [5] = biological target: T1, Renin; experiment: Inhibitory activity against purified human renal renin at pH 6.0
Rattus norvegicus [6] = experiment: Plasma levels in the systemic blood vessel of rat after 10 min of administration of 10 mg/kg intraduodenally; type: functional, organism-based; design: dose 10 mg/kg
Method in brief: (§1)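 Male Sprague-Dawley rats, fasted overnight, ≥150 g, under inactin (80 mg/kg ip), pylorus ligated. Carotid and portal vein catheterized. 10 mg/kg injected into the duodenum; paired blood drawn at 10 min. Plasma acetonitrile-precipitated, serially diluted, dried.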

Rattus norvegicus [7] = experiment: Plasma levels in the portal blood vessel of rat after 10 min of administration of 10 mg/kg intraduodenally; type: functional, organism-based; design: dose 10 mg/kg; method in brief: as §1

Structure (SMILES) | solubility [1] [µg/mL] | IC50 (Renin [2]) [nM] | IC50 (Renin [4]) [nM] | IC50 (Renin [5]) [nM] | other results
COc1ccc(C[C@H](NC(=O)C(C)C)C(=O)N[C@@H](Cc2cnc[nH]2)C(=O)N[C@H](CC2CCCCC2)[C@H](O)[C@H](O)CN=[N+]=[N-])cc1 | 29 (≈ 46.3 µM) | 2 | 10 |  | Permeability (Rattus norvegicus [3]): 0.79 cm (10e3*hr)-1
CC(C)(C)OC(=O)N[C@@H](Cc1ccccc1)C(=O)N[C@@H](Cc1cnc[nH]1)C(=O)N[C@H](CC1CCCCC1)[C@H](O)[C@@H](CO)CN=[N+]=[N-] |  |  |  | 370 | 
COc1ccc(C[C@H](NC(=O)N2CCOCC2)C(=O)N[C@@H](Cc2c[nH]cn2)C(=O)N[C@H](CC2CCCCC2)[C@H](O)[C@H](O)CN=[N+]=[N-])cc1 | 1000 (≈ 1490 µM) | 4 | 20 |  | Plasma level (Rattus norvegicus [6]): 15 ng/mL; Permeability (Rattus norvegicus [3]): 4.25 cm (10e3*hr)-1; Plasma level (Rattus norvegicus [7]): 230 ng/mL
Cn1c(=O)c2[nH]cnc2n(C)c1=O.O [THEOPHYLLINE] |  |  |  |  | Permeability (Rattus norvegicus [3]): 22.35 cm (10e3*hr)-1
CC(C)(C)OC(=O)N[C@@H](Cc1ccccc1)C(=O)N[C@@H](Cc1c[nH]cn1)C(=O)N[C@H](CC1CCCCC1)[C@H](O)[C@H](CO)CN=[N+]=[N-] |  |  |  | 10 | 
CC(C)(C)OC(=O)N[C@@H](Cc1ccccc1)C(=O)N[C@@H](Cc1cnc[nH]1)C(=O)N[C@H](CC1CCCCC1)[C@H](O)C(O)(CO)CN=[N+]=[N-] (stereo partly drawn) |  |  |  | 4.8 | 
CC(C)(C)OC(=O)N[C@@H](Cc1ccccc1)C(=O)N[C@@H](Cc1c[nH]cn1)C(=O)N[C@H](CC1CCCCC1)[C@H](O)CCN=[N+]=[N-] |  |  |  | 20 | 
COc1ccc(C[C@H](NC(=O)C(C)C)C(=O)N[C@@H](Cc2c[nH]cn2)C(=O)N[C@H](CC2CCCCC2)[C@H](O)[C@H](O)CN=[N+]=[N-])cc1 |  |  |  |  | Plasma level (Rattus norvegicus [6]): 12 ng/mL; Plasma level (Rattus norvegicus [7]): 53 ng/mL
CC(C)(C)OC(=O)N[C@@H](Cc1ccccc1)C(=O)N[C@@H](Cc1c[nH]cn1)C(=O)N[C@H](CC1CCCCC1)[C@H](O)C(=O)CN=[N+]=[N-] |  |  |  | 5.4 | 
CC(C)(C)OC(=O)N[C@@H](Cc1ccccc1)C(=O)N[C@@H](Cc1cnc[nH]1)C(=O)N[C@H](CC1CCCCC1)[C@H](O)CN=[N+]=[N-] |  |  |  | 7.5 | 
C=C(CN=[N+]=[N-])[C@@H](O)[C@@H](CC1CCCCC1)NC(=O)[C@H](Cc1c[nH]cn1)NC(=O)[C@H](Cc1ccccc1)NC(=O)OC(C)(C)C |  |  |  | 55 | 

Further lines, with some results ahead:

solubility [1] [µg/mL] | IC50 (Renin [2]) [nM] | IC50 (Renin [4]) [nM] | IC50 (Renin [5]) [nM] | Structure (SMILES) | other results
 | 0.4 | 9 | 0.4 | CC(C)(C)OC(=O)N[C@@H](Cc1ccccc1)C(=O)N[C@@H](Cc1c[nH]cn1)C(=O)N[C@H](CC1CCCCC1)[C@H](O)[C@H](O)CN=[N+]=[N-] | 
13 (≈ 21.8 µM) | 0.55 | 3.3 |  | CC(C)C(=O)N[C@@H](Cc1ccccc1)C(=O)N[C@@H](Cc1c[nH]cn1)C(=O)N[C@H](CC1CCCCC1)[C@H](O)[C@H](O)CN=[N+]=[N-] | 
23 (≈ 36 µM) | 0.7 | 7.6 |  | [N-]=[N+]=NC[C@@H](O)[C@@H](O)[C@@H](CC1CCCCC1)NC(=O)[C@H](Cc1c[nH]cn1)NC(=O)[C@H](Cc1ccccc1)NC(=O)C1CCOCC1 | 
2600 (≈ 4060 µM) | 0.67 | 2.4 |  | [N-]=[N+]=NC[C@@H](O)[C@@H](O)[C@@H](CC1CCCCC1)NC(=O)[C@H](Cc1cnc[nH]1)NC(=O)[C@H](Cc1ccccc1)NC(=O)N1CCOCC1 | 
 |  |  | 26 | CC(C)(C)OC(=O)N[C@@H](Cc1ccccc1)C(=O)N[C@@H](Cc1c[nH]cn1)C(=O)N[C@H](CC1CCCCC1)[C@H](O)[C@@H](O)CN=[N+]=[N-] | 
